Screens (PubChem BioAssay)
Rin1-Abl PPI inh: inhibitors of Rin1-Abl protein binding, primary screen, biochemical, TR-FRET; Tyrosine-protein kinase ABL1 (Homo sapiens) + Ras and Rab interactor 1 (Homo sapiens), …; inhibition, % at 7.35 µM; 0.4% of 360,000 active; AID 588664, 2011; in the data active = inhibition above about 5%, passing the limit was not always enough
PKA-R2B act: activators of PKA-R2B holoenzyme, primary screen, biochemical, fluorescence polarization, Cy5-IP20, human | activation, % at 11.4 µM | cAMP-dependent protein kinase catalytic subunit beta (Homo sapiens) + cAMP-dependent … | PKA-R2B holoenzyme dissociation; R2B truncated from residue 108, S112A mutant; 0% DMSO only, 100% 113 µM cGMP | 0.079% of 340,000 active;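 active = activation above a cutoff set at the mean over all compounds plus 3 SD, cut at about 18% in these data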;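 note: higher means more holoenzyme dissociation and a rise in polarization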
Tb MetRS inh: T. brucei MetRS inhibitors, primary screen, biochemical, luminescence | methionyl-tRNA synthetase (Trypanosoma brucei brucei) | AID 624268, 2012 | 0.4% of 360,000 active | purified T. brucei MetRS, ATP depletion, Kinase-Glo luminescence | inhibition, % at 11.9 µM;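 active = inhibition above a per-plate cutoff of the control wells' mean inhibition plus 3 SD, cut at about 5.5% in these data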;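 note: 0% = DMSO wells median and 100% = median of wells with control inhibitor compound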
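Test system: purified T. brucei MetRS enzyme. Also added: ATP, methionine and E. coli bulk tRNA substrates. Compound: 11.9 µM single point. Schedule: 15 min enzyme-compound preincubation, 2 h reaction, 10 min detection, 25 °C. Signal: luciferase luminescence of residual ATP, Kinase-Glo. Evaluation: percent inhibition versus plate control medians. Controls: DMSO wells, low control.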
PKA-R1A activ: activators of PKA-R1A holoenzyme, primary screen, biochemical, fluorescence polarization, Cy5-IP20, bovine R1A, mouse PKAc. cAMP-dependent protein kinase type I-alpha regulatory subunit (Bos taurus) + …. PKA-R1A dissociation; scaled: DMSO 0%, 113 µM cGMP 100%. activation, % at 11.4 µM. 0.083% of 340,000 active. AID 504707, 2011;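 active = percent activation above the mean of all tested compounds plus 3 SD, cut at about 19% in these data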;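 note: higher means more PKAc released from R1A so a rise in polarization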
H9c2 protect: cardioprotection against H2O2-induced cell death, primary screen, uHTS, H9c2 cells, ATPLite luminescence. H9c2 cardiomyocytes, H2O2 injury protection, 2 h. 0.63% of 360,000 active. AID 588492, 2011. protection from H2O2 cell death, % at 20 µM;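 active = compounds giving at least 50% protection of heart cells from peroxide-induced death in the single-dose screen, raw or plate-pattern-corrected value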;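 note: 0% = DMSO wells with peroxide and 100% = DMSO wells without peroxide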
Rin1 Abl conf: Rin1-Abl binding inhibitor retest, confirmation, biochemical, TR-FRET | shares compounds with Rin1-Abl PPI inh | AID 602124, 2011 | 49% of 1,300 active | purified proteins | inhibition, % at 7.35 µM
GFP quench: GFP fluorescence inhibitors and quenchers, artefact control for Rin1-Abl interaction inhibitor project, biochemical. inhibitors/quenchers counterscreen. 8.5% of 1,300 active. inhibition, % at 6.75 µM. shares compounds with Rin1-Abl PPI inh;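 note: ABL1-eGFP fusion protein alone without its partner RIN1-SBP; 0% = protein with vehicle and 100% = wells lacking protein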
GFP quench dose: GFP fluorescence inhibitors and quenchers, dose response, artefact control for Rin1-Abl interaction inhibitor project, biochemical; shares compounds with Rin1-Abl PPI inh; GFP fluorescence interference/quenching counterscreen; IC50, µM; 230 tested, under 10 active; call rule not given here;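 note: ABL1-eGFP fusion protein alone without its RIN1 binding partner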
Numbers without * were called inactive; . = not tested or not shown. An excerpt weighted towards active compounds, which were near 1.5% of everything screened. Cut-off read from the data, not from the text of the source, unless noted: active = inhibition above about 6.5%; inactive = the rest.

SMILES	Rin1-Abl PPI inh	PKA-R2B act	Tb MetRS inh	PKA-R1A activ	H9c2 protect	Rin1 Abl conf	GFP quench	others
C=CCn1c(C)nc2c(cnn2-c2ccccc2)c1=O	1	3	-1	6	-6	.	.
Cc1ccc(NC(=O)CNC(=O)c2ccccc2F)cc1Cl	0	-14	-1	-4	-4	.	.
COc1ccc(N2CCN(c3nc4c(c(=O)n(C)c(=O)n4C)n3Cc3ccccc3)CC2)cc1	5.8*	-9	-1	-1	5	7.7*	0
O=C(Nc1ccc(Cl)cc1)NC1CCCC1Cc1ccco1 (stereo unspecified)	8.4*	5	-1	4	-13	-2	3
CCOC(=O)C1CCCN(C(=O)c2cn(CC)c(=O)c3cc(OC)c(OC)cc23)C1 (stereo unspecified)	-3	-6	0	-8	2	.	.
Oc1c(CN2CCCCC2)ccc2cccnc12	34*	0	0	1	-8	5	4
C#CCO[C@@H]1C[C@H](n2ccc(NC(=O)c3ccccc3)nc2=O)O[C@@H]1CO	10*	0	0	12	-3	5	1
Cc1cc(C)cc(NC(=O)Nc2ccc3c(c2)N(C)C(=O)CS3)c1	-2	2	0	-1	-9	.	.
Cc1c(N)cc(S(=O)(=O)O)cc1NC(=O)c1cccc([N+](=O)[O-])c1	2	-7	-1	-5	-1	.	.
CC1(C)C2(C#N)C(=O)NC(=O)C12C#N (stereo unspecified)	-2	-7	0	-21	1	.	.
CC(C)(C)NC(=O)CN(C(=O)c1csnn1)c1cccc2c1CCCC2	3	-9	2	-2	7	.	.
Cc1cc(C)cc(OCc2nnc(SCC(=O)c3ccc(Br)cc3)o2)c1	4.7*	-2	-2	3	-17	1	-1
CC(NS(=O)(=O)c1ccc2c(c1)CC(C)N2C(=O)C1CC1)c1ccccc1 (stereo unspecified)	9.5*	-1	-1	-1	-5	-1	-1
Cc1ncc(CN2CCCC(C(=O)Nc3ccc(-c4ccco4)cc3)C2)cn1 (stereo unspecified)	15*	0	-1	0	5	10*	-2
CC(=O)Nc1cccc(-c2ccnc3c2CC(C(=O)NCc2ccc(N4CCN(C)CC4)cc2)O3)c1 (stereo unspecified)	31*	.	0	.	3	28*	-1	GFP quench dose=>68
COc1ccc(/C=C2\SC(N3CCCCC3)=NC2=O)cc1	-2	4	0	-5	0	.	.
O=C(C(Cl)Cl)N1CCN(Cc2ccc3c(c2)OCO3)CC1	6.9*	-2	-1	1	5	3	2
COc1ccc(OC)c(CCNC(=O)c2ccc(NC3=NC4CS(=O)(=O)CC4S3)cc2)c1 (stereo unspecified)	12*	-6	0	1	-3	13*	0
CC1OC(OCC2OC(Oc3c(-c4ccc(O)cc4)oc4cc(O)cc(O)c4c3=O)C(O)C(O)C2O)C(O)C(O)C1O (stereo unspecified)	12	-3	2	0	0	.	.
CC(=O)OCC(=O)C12OC(C)(C)OC1CC1C3CC=C4CC(O)CCC4(C)C3CCC12C (stereo unspecified)	12*	2	0	5	1	0	0
CCOC(=O)CC(=O)CSc1ccc2nnc(-c3cccc(F)c3)n2n1	-3	-19	0	-5	12	.	.
O=C(NC(c1cccnc1)c1ccc2c(c1)OCO2)C1CCN(CCOc2ccc(Cl)cc2Cl)CC1 (stereo unspecified)	2	.	1	.	16	.	.
Cn1nc(C(=O)Nc2ccccc2N2CCCC2)c2ccccc2c1=O	-4	0	-1	-1	22	.	.
COc1ccc(CNC(=O)C2=C(C)C(=O)OC23CCC(C)CC3)cc1 (stereo unspecified)	7.4*	8	0	12	12	0	2
COc1cc2c(C(=O)N3CCN(c4ccccc4F)CC3)cn(C)c(=O)c2cc1OC	8.9*	-1	-1	3	0	12*	1
SMILES	Rin1-Abl PPI inh	PKA-R2B act	Tb MetRS inh	PKA-R1A activ	H9c2 protect	Rin1 Abl conf	GFP quench	others
CC(C)(C)C(=O)c1c(N)[nH]c(C(=O)c2ccccc2)c1-c1ccccc1Br	.	.	-1	.	.	.	.
CC(=O)c1c(C)n(-c2ccc(Cl)cc2)c2ccc(O)cc12	1	-2	-1	-3	12	.	.
CC(C)(CC(=O)O)CC(=O)NNc1ncccc1C#N	0	1	0	3	2	.	.
Cc1ccc(OCCn2cnc3c2c(=O)n(C)c(=O)n3C)cc1	1	-4	-1	4	-9	.	.
Cc1ccc(S(=O)(=O)N2CCN(C(=O)Cn3cnc4c3c(=O)n(C)c(=O)n4C)CC2)cc1C	17*	-1	0	3	7	19*	-1	GFP quench dose=>68
CCCC(=O)NC(c1ccccc1OC)c1ccc2cccnc2c1O (stereo unspecified)	7.0*	7	-1	-3	34	5	3
CC(C)NC(=O)CSc1nc(Cc2ccccc2)nc2ccccc12	-3	-3	-1	-7	0	.	.
Cc1nc(N/N=C/c2ccc(O)cc2O)cc(N2CCOCC2)n1	36*	5	0	-2	37	44*	-2	GFP quench dose=>68
COc1cc(C(=O)Nc2ccc(C)cn2)ccc1OCC(=O)N1CCOCC1	6	6	-1	1	0	.	.
Nc1nc2n(n1)C(c1cccs1)CC(c1ccc(F)cc1)N2 (stereo unspecified)	2	3	0	-4	4	.	.
CC1CCCN(S(=O)(=O)c2ccc(C(=O)Nc3nnc(C4=COCCO4)o3)cc2)C1 (stereo unspecified)	-5	3	0	2	22	.	.
O=C(CCN1C(=O)C2C3CCC(C3)C2C1=O)OCC(=O)c1ccc(Cl)cc1 (stereo unspecified)	4	2	0	-1	6	.	.
